# Measured values of several laboratories.
# Compare with care: the assays were run in different laboratories.
# PIK3CB: Phosphatidylinositol 4,5-bisphosphate 3-kinase catalytic subunit beta isoform (PIK3CB, Homo sapiens, UniProt P42338)
Compound,target,effect on,action,method,concentration,measurement,value
CCCCC(=O)Nc1ccc(-c2ccc3ncn(CCC)c(=O)c3c2)cn1,PIK3CB,binding,,competition with immobilised ligand,0.5 µM,remaining binding,100%
C=CC(=O)N1CCC[C@@H](n2nc(-c3ccc(Oc4ccccc4)cc3)c3c(N)ncnc32)C1,PIK3CB,enzyme activity,inhibitor,,1 µM,inhibition,2%
CC(C)S(=O)(=O)c1ccc2nccc(Nc3ccc4sc(C5CCCC5)nc4c3)c2c1,"Phosphatidylinositol 4,5-bisphosphate 3-kinase catalytic subunit beta isoform, with p85 (PIK3CB, Homo sapiens, UniProt P42338)",enzyme activity,inhibitor,,1 µM,activity vs control,97%
Cc1ccc(NC(=O)c2ccnc(C(F)(F)F)c2)cc1-c1cc(OCCO)nc(N2CCOCC2)c1,PIK3CB,binding,,,1 µM,remaining binding,100%
CC#CC(=O)N1CCC[C@H]1c1nc(-c2ccc(C(=O)Nc3ccccn3)cc2)c2c(N)nccn12,PIK3CB,enzyme activity,inhibitor,,1 µM,inhibition,0%
Cc1nc(NC(=O)N2CCC[C@H]2C(N)=O)sc1-c1ccnc(C(C)(C)C(F)(F)F)c1,PIK3CB,enzyme activity,inhibitor,ADP detection,10 µM,inhibition,82.9%
CN1CCN(C(=O)c2ccc(NC(=O)Nc3ccc(N(C)c4ccnc(Nc5ccc(CS(C)(=O)=O)cc5)n4)cc3)cc2)CC1,PIK3CB,binding,,,1 µM,remaining binding,100%
C1=C/COCc2cc(ccc2OCCN2CCCC2)Nc2nccc(n2)-c2cccc(c2)COC/1,PIK3CB,binding,,,0.1 µM,remaining binding,98%
